The list is not random: actives were taken first. Their share in the collection is about 2.3%.
NPY2 pot ag: potentiates or activates human NPY-Y2 receptor; cells expressing NPY-Y2, potentiator/agonist read-out; activation, % at 3.6 µM; P49146; AID 1359; 0.45% of 220,000 active; in the data active = activation above about 27%;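 note: cells stimulated with NPY near EC25 plus isoproterenol at EC100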
Target sequence (P49146 whole entry, looked up): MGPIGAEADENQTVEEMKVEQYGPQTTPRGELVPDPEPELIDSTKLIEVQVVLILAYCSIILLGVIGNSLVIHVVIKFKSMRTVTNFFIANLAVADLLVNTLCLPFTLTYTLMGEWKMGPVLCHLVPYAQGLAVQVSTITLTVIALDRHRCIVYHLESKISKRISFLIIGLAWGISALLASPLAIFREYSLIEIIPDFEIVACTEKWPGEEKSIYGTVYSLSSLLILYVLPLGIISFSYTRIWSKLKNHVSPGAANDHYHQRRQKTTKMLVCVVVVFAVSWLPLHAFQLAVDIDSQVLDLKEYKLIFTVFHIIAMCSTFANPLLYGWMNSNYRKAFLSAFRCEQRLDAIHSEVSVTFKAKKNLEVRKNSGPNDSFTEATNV
Tb hexokinase: T. brucei hexokinase 1 inhibition; inhibition, % at 10 µM; recombinant TbHK1, G6PDH-coupled NADH A340; 0.11% of 220,000 active;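 active = inhibition of 50% or more in the single-dose primary screen; inactive = inhibition below 50%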
NPY-Y1 antag: blocks the human neuropeptide Y Y1 receptor; P25929; HEK293-CNG Y1 cells, membrane potential fluorescence; NPY at EC95, then isoproterenol; inhibition, % at 3.6 µM; 1% of 200,000 active;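 active = inhibition above the campaign mean inhibition of all tested compounds plus 3 SD, cut at about 20% in these data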
Target sequence (P25929 whole entry, looked up): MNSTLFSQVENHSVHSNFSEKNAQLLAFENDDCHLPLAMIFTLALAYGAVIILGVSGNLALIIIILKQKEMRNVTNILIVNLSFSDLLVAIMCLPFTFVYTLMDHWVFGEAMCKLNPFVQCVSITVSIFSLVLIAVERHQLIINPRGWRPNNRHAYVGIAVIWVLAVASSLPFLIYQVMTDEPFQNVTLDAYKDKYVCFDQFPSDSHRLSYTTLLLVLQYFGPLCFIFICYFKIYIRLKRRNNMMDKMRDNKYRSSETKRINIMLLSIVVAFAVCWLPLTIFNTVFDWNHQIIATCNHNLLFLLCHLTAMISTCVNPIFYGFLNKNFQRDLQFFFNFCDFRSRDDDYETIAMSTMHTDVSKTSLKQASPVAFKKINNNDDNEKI
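Material: HEK293 cells co-expressing NPY Y1 receptor and cyclic-nucleotide gated channel. Timing: compound incubation 1 h at room temperature, readout 45 min post-stimulation. Signal: fluorescence, membrane potential probe.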
NPY Y2 blocker: NPY-Y2 (human) receptor antagonism; AID 793; NPY-Y2 expressing cells, antagonist mode; 0.99% of 140,000 active; inhibition, % at 2.7 µM
NPY-Y1 PAM-ag: potentiates or activates human NPY-Y1 receptor | P25929 | NPY-Y1 expressing cells, potentiator/agonist activation | activation, % at 3.6 µM | 0.37% of 220,000 active; in the data active = activation above about 33%, passing the limit was not always enough;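 note: cells stimulated with NPY at EC10 then isoproterenol at EC100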
m-calpain inh: inhibitors of pig calpain II; 0.37% of 220,000 active; AID 1236; inhibition, % at 16 µM; purified calpain II, fluorogenic peptide substrate, 30 min;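 active = inhibition above about 50%, limit read from the data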
NPY1 antag ctr: counter-screen for NPY-Y2 antagonists: human NPY-Y1 antagonism | shares compounds with NPY Y2 blocker | cell-based NPY-Y1 antagonism counterscreen | inhibition, % at 3.6 µM | 19% of 710 active | AID 1256; in the data active = inhibition above about 20%;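 note: cells challenged with NPY then isoproterenol with cAMP sensed through a CNG channel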
NPY-Y2 ant conf: confirmation of human neuropeptide Y receptor Y2 antagonists; shares compounds with NPY Y2 blocker; HEK293 NPY-Y2 CNG channel, membrane potential fluorescence; inhibition, % at 2.8 µM; 32% of 710 active;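 active = mean inhibition of triplicate wells above the hit cutoff set in the primary screen, cut at about 17% in these data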
NPY-Y1 ant conf: confirmation of human neuropeptide Y receptor Y1 antagonists; shares compounds with NPY-Y1 antag; 21% of 1,200 active; inhibition, % at 3.6 µM; HEK293-CNG NPY-Y1, membrane potential fluorescence, cAMP; NPY challenge against isoproterenol-raised cAMP; in the data active = inhibition above about 20%
NPY2 antag ctr: antagonizes human NPY-Y2, counter-screen to NPY-Y1 antagonists. shares compounds with NPY-Y1 antag. HEK293 NPY-Y2 CNG membrane potential fluorescence, antagonism; cells given NPY, then isoproterenol. inhibition, % at 3.6 µM. 28% of 1,200 active
NPY-Y2 confirm: confirmation of human NPY-Y2 receptor potentiators or agonists; shares compounds with NPY2 pot ag; activation, % at 3.6 µM; AID 1539; 20% of 450 active; cell-based NPY-Y2 potentiator/agonist assay; in the data active = activation above about 33%
NPY-Y1 counter: potentiates or activates NPY-Y1, counter-screen for NPY-Y2 hits; shares compounds with NPY2 pot ag; 20% of 450 active; Y1 HEK293-CNG cells, membrane potential fluorescence; activation, % at 3.6 µM; AID 1651; in the data active = activation above about 45%;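 note: cells stimulated with submaximal NPY then isoproterenol with phosphodiesterase inhibitor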
NPY-Y1 ag 2: counter-screen for NPY-Y2 potentiators: agonists of human NPY-Y1; activation, % at 3.6 µM; shares compounds with NPY2 pot ag; 37% of 450 active; HEK293 Y1-CNGC, membrane potential fluorescence, agonism;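 active = activation above the mean of DMSO-only control wells plus 3 SD, cut at about 18% in these data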;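 note: cells stimulated with 1 µM isoproterenol plus the PDE inhibitor Ro 20-1724; Y1 agonists lower the membrane potential dye signal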
CNGC inhibitor: cyclic nucleotide gated channel inhibition as counter-screen; shares compounds with NPY2 pot ag; HEK293-CNG parental, isoproterenol cAMP, membrane potential fluorescence; inhibition, % at 3.6 µM; 32% of 450 active; AID 1703;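 active = inhibition above the control-well mean plus 3 SD of those wells, cut at about 22% in these data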
Y2 agonist ctr: activates human NPY-Y2 receptor in potentiator counter-screen. 56% of 450 active. HEK293 Y2/CNGC cells, membrane potential fluorescence, agonist mode. activation, % at 3.6 µM. shares compounds with NPY2 pot ag. AID 1710;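 active = activation above the mean of solvent-only control wells plus 3 SD, cut at about 10% in these data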;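 note: cells stimulated by isoproterenol with no NPY added so direct agonism is tested; agonism lowers probe fluorescence through less cAMP and CNG channel opening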
Each line names hits and unclear results; the compound was inactive in the other large screens (follow-up assays come after a bar, where shown). Cut-off read from the data, not from the text of the source, unless noted: active = inhibition above about 17%; inactive = the rest.

CCOC(=O)c1cnc2ccc(OC)cc2c1Nc1ccc2c(c1)OCCO2	NPY-Y1 antag 39.5 | NPY-Y1 ant conf inactive | NPY2 antag ctr inactive
CCN(CC)S(=O)(=O)c1ccc(NC(=O)CSc2nnc(-c3cccc(OC)c3)n2C)cc1	none
CS(=O)(=O)Nc1cccc2[nH]ncc12	none (no result: NPY Y2 blocker)
CCN(CC)CC(O)COc1ccc2c(c1)c(C(C)=O)c(C)n2-c1ccccc1 (configuration not stated)	NPY Y2 blocker 17.4 | NPY1 antag ctr inactive | NPY-Y2 ant conf 31.6
Brc1cccc(-c2nnc(-c3ccccc3)o2)c1	NPY Y2 blocker 17.9 | NPY1 antag ctr inactive | NPY-Y2 ant conf inactive
COC(=O)c1ccc(OCC(=O)c2ccc(C)c(C)c2)cc1	NPY Y2 blocker 25.9 | NPY1 antag ctr inactive | NPY-Y2 ant conf inactive
CC(C)Cn1c(/C=C/c2ccccc2)nc2ccccc21	NPY Y2 blocker 17.7 | NPY1 antag ctr inactive | NPY-Y2 ant conf inactive
c1ccc(C(Cc2nc(-c3ccncc3)no2)c2ccccc2)cc1	NPY2 pot ag 41.6, NPY Y2 blocker 22.9 | NPY1 antag ctr inactive | NPY-Y2 ant conf inactive | NPY-Y2 confirm inactive | NPY-Y1 counter inactive | NPY-Y1 ag 2 inactive | CNGC inhibitor inactive | Y2 agonist ctr inactive
COc1ccc(C2(CNC(=O)c3cccc([N+](=O)[O-])c3)CCOCC2)cc1	NPY Y2 blocker 17.5 | NPY1 antag ctr inactive | NPY-Y2 ant conf inactive
CCN=C1S/C(=C\c2cc(OCC)c(O)cc2Br)C(=O)N1CC	NPY Y2 blocker 26.7 | NPY1 antag ctr 24.8 | NPY-Y2 ant conf 43.3
CCCc1nnc2n1N=C(c1ccc(OC)c(OC)c1)CS2	NPY Y2 blocker 19.4 | NPY1 antag ctr inactive | NPY-Y2 ant conf inactive
C=C(C)CSc1nnc(-c2cccc(S(=O)(=O)N(C)C)c2)n1-c1cc(OC)ccc1OC	NPY-Y1 antag 26.4 | NPY-Y1 ant conf inactive | NPY2 antag ctr inactive
C/C(=N/Nc1nc(-c2ccccc2)cc(-c2ccccc2)n1)c1ccc(N)cc1	none
COc1cc([N+](=O)[O-])ccc1NC(=O)CCCOc1ccccc1	NPY Y2 blocker 22.0 | NPY1 antag ctr inactive | NPY-Y2 ant conf inactive
CSc1nnc2c3cc(C)ccc3n(Cc3ccccc3)c2n1	NPY Y2 blocker 28.3 | NPY1 antag ctr 23.3 | NPY-Y2 ant conf 41.5
CCc1ccc(OCCOCC(O)CNC(C)(C)C)cc1 (configuration not stated)	none
CCOc1ccc(NC(=O)C2(c3ccc(OC)c(OC)c3)CCCC2)cc1	NPY Y2 blocker 27.1 | NPY1 antag ctr inactive | NPY-Y2 ant conf inactive
NC(CO)(CO)COCc1ccccc1	none (no result: NPY Y2 blocker)
CCOC(=O)N1CCN(C(=O)c2ccc(NC(=O)CC)cc2)CC1	none
CC(C)COC(=O)c1cccc2c1-c1ccccc1/C2=N\O	NPY Y2 blocker 22.0 | NPY1 antag ctr inactive | NPY-Y2 ant conf 39.0
CC(=O)n1cc(N(C(=O)CCl)c2ccccc2)c2ccccc21	none (no result: NPY-Y1 antag, NPY Y2 blocker)
Cc1ccc(-c2nnc3sc(C4COc5ccccc5O4)nn23)cc1 (configuration not stated)	NPY Y2 blocker 17.9 | NPY1 antag ctr inactive | NPY-Y2 ant conf inactive
COc1ccc(C(=O)O/N=C(\C)c2ccccc2)cc1	none
CC(C)Nc1nnc(Sc2ccc(Cl)cc2[N+](=O)[O-])s1	NPY Y2 blocker 20.8, m-calpain inh 71.4 | NPY1 antag ctr inactive | NPY-Y2 ant conf inactive
Cc1ccc(-c2nnc(-c3cccc(Br)c3)o2)cc1	none
Cc1cc2c(c(Sc3ccccc3)n1)C(=O)OC2	NPY Y2 blocker 22.2 | NPY1 antag ctr inactive | NPY-Y2 ant conf inactive
COc1ccc2sc(N(CCN(C)C)C(=O)c3cc(Cl)sc3Cl)nc2c1	none (no result: NPY Y2 blocker)
O=C(O)CCNS(=O)(=O)c1ccc2c(c1)CCCC2	none (no result: NPY Y2 blocker)
CC(C)(C)N(Cc1ccccc1)C(=O)c1ccc(Br)o1	none (no result: NPY Y2 blocker)
CC1=NN(c2ccccc2)C(=O)/C1=C\c1ccc(Br)s1	NPY Y2 blocker 17.1 | NPY1 antag ctr 30.5 | NPY-Y2 ant conf 33.5
Cc1nc(-c2ccc(Br)cc2)ccc1C(=O)O	none
COC(=O)C1=C(Nc2ccc(C)cc2)C=C(C)C(C(=O)OC)C1c1cccc(OC)c1 (configuration not stated)	NPY-Y1 antag 24.3 | NPY-Y1 ant conf inactive | NPY2 antag ctr inactive
CCCn1c(=S)[nH]c2cc(C(=O)N3CCN(c4ccccc4OC)CC3)ccc2c1=O	none
COc1ccccc1-c1ccc(SCC(=O)NCCc2ccccc2)nn1	none (no result: NPY Y2 blocker)
c1ccc2c(c1)[nH]c1c3ccccc3sc21	none (no result: NPY-Y1 antag, NPY Y2 blocker)
Cn1c(=O)n(C)c2cc([N+](=O)[O-])c(N3CCN(S(C)(=O)=O)CC3)cc21	none
CC/C(=N\OC(=O)c1ccc(OC(C)C)cc1)c1ccc(C)cc1	NPY Y2 blocker 20.1 | NPY1 antag ctr inactive | NPY-Y2 ant conf inactive
O=C(Nc1ccc(Cl)cc1F)c1ccc(COc2c(F)c(F)c(F)c(F)c2F)o1	none

Compound activity deposited in PubChem by several laboratories.
